From ChEMBL document CHEMBL1154321, “Benzoxazole piperidines as selective and potent somatostatin receptor subtype 5 antagonists” (Bioorg Med Chem Lett, 2009)
Values after ≈ are worked out from the molar mass of the structure shown.

Assays:
[1] = target: Somatostatin receptor type 2 (Homo sapiens, UniProt P30874); experiment: Displacement of SST14 from human recombinant SST2 receptor
Summary of the method: (§1)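 Membranes prepared by sonication from cells expressing the SST receptor subtype, incubated with radiolabeled 11-Tyr SST-14 tracer and test compound at varying concentrations; non-labeled SST-14 defined non-specific binding. Incubation stopped by glass-fiber filtration, bound radioactivity counted; IC50 for half-maximal binding inhibition estimated and Ki derived.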

[2] = target: Somatostatin receptor type 3 (Homo sapiens, UniProt P32745); experiment: Displacement of SST14 from human recombinant SST3 receptor; summary of the method: as §1
Somatostatin receptor type 3, sequence (P32745 whole entry): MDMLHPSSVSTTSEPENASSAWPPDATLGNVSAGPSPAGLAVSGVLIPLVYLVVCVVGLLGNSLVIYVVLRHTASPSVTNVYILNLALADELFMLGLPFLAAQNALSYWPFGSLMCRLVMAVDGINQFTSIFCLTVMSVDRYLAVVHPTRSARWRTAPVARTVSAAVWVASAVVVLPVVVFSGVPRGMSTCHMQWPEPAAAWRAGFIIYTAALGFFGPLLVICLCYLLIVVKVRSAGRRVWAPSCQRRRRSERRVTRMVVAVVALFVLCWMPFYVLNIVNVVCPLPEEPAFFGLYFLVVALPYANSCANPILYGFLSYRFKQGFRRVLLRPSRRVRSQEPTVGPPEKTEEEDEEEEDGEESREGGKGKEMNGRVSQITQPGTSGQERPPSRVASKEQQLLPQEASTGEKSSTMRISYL

[3] = target: Somatostatin receptor type 4 (Homo sapiens, UniProt P31391); experiment: Displacement of SST14 from human recombinant SST4 receptor; summary of the method: as §1
Somatostatin receptor type 4, sequence (P31391 whole entry): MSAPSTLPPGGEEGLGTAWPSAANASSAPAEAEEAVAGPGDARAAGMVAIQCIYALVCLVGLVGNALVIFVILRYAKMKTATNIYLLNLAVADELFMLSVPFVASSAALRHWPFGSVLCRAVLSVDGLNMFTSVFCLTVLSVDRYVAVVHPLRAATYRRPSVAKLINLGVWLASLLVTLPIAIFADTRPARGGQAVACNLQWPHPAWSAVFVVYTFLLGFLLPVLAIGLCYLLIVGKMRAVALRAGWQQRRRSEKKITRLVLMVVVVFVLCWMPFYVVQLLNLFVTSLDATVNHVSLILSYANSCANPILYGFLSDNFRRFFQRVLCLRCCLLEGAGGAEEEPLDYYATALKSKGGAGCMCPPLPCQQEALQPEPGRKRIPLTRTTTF

[4] = target: Somatostatin receptor type 5 (Homo sapiens, UniProt P35346); experiment: Displacement of SST14 from human recombinant SST5 receptor expressed in CHO cells by radioligand binding assay; format: cell-based; summary of the method: as §1
Somatostatin receptor type 5, sequence (P35346 whole entry): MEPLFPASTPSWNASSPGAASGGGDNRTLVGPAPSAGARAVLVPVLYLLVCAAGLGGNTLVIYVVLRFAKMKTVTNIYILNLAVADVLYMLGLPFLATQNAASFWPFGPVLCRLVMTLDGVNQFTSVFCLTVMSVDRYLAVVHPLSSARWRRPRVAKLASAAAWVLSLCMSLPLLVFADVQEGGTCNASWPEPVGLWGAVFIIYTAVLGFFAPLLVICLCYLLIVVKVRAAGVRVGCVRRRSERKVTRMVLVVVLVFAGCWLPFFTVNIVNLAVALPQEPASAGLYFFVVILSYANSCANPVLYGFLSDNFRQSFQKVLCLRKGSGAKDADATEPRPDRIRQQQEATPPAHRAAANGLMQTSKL

[5] = Oral bioavailability in Wistar rat administered as single dose; format: ADME, organism-based; details: in vivo
[6] = sPermeability by PAMPA; format: ADME; details: read-out: permeability
Summary of the method: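 Parallel artificial membrane permeation; Pe categorized as low (<0.1), medium (0.1–1.0) or high (>1.0).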

[7] = Clearance in Wistar rat administered as single dose; format: ADME, organism-based; details: in vivo
[8] = Terminal half-life in Wistar rat administered as single dose; format: ADME, organism-based; details: in vivo, read-out: beta t1/2 (converted)
[9] = Solubility in phosphate buffer at pH 6.5 by lyophilization solubility assay; format: physicochemical
Summary of the method: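 Lyophilized DMSO stock solutions redissolved in 50 mM phosphate buffer, pH 6.5; solubility read spectrophotometrically.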

[10] = Volume of distribution at steady state in Wistar rat administered as single dose; format: ADME, organism-based; details: in vivo, read-out: Vdss
[11] = Dissociation constant, pKa by spectrophotometry; format: physicochemical
[12] = Octanol-TAPSO partition coefficient, log D at pH 7.4 by spectrophotometry; format: physicochemical; details: octanol/TAPSO buffer
Summary of the method: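 Spectrophotometric log D in 1-octanol/50 mM TAPSO buffer, pH 7.4, containing 5% (v/v) DMSO.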

[13] = species on record: Homo sapiens; experiment: Selectivity ratio of Ki for human histamine H1 receptor to Ki for human SST5 receptor
[14] = target: Histamine H1 receptor (Homo sapiens, UniProt P35367); experiment: Binding affinity to human histamine H1 receptor
Histamine H1 receptor, sequence (P35367 whole entry): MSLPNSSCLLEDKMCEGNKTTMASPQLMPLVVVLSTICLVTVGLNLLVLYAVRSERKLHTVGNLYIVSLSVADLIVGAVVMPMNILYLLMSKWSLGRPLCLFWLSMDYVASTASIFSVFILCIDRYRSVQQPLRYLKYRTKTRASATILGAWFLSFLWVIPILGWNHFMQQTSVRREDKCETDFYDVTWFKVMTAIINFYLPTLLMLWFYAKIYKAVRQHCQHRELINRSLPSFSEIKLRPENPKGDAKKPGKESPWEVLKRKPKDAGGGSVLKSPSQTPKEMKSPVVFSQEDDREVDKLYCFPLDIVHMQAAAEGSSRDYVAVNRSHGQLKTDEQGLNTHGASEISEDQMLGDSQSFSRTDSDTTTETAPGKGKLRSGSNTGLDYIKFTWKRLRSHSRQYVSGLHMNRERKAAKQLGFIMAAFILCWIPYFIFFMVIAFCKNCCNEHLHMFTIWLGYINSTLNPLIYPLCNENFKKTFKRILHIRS

Somatostatin receptor type 2, sequence (P30874 whole entry): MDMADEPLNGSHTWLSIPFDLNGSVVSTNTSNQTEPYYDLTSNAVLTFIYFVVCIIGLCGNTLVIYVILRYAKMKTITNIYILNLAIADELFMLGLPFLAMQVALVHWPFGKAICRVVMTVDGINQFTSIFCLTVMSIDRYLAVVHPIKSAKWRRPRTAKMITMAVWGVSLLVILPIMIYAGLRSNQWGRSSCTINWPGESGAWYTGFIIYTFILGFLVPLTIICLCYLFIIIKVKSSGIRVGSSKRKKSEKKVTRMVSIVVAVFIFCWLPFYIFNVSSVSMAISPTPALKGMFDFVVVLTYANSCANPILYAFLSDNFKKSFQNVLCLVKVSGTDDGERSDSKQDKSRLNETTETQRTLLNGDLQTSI

Structure (SMILES) | Ki [1] [µM] | Ki [2] [µM] | Ki [3] [µM] | Ki [4] [µM] | bioavailability [5] [%] | Papp [6] [×10⁻⁶ cm/s] | clearance [7] [mL/min/kg] | half-life [8] [h] | solubility [9] [µg/mL] | Vd [10] [L/kg] | pKa [11] | logD [12] | Ratio Ki [13] | Ki [14] [µM]
CCOc1cc(CN2CCC(Nc3nc4cc(NC(C)=O)ccc4o3)CC2)ccc1OC | > 10 | > 10 | > 10 | 0.357 | – | – | – | – | – | – | – | – | – | –
CCOc1cc(CN2CCC(Nc3nc4ccc(Cl)cc4s3)CC2)ccc1OC | > 10 | > 10 | > 10 | 0.361 | – | – | – | – | – | – | – | – | – | –
CCOc1cc(CN2CCC(Nc3nc4ccc(Cl)cc4o3)CC2)ccc1Cl | > 10 | > 10 | > 10 | 0.239 | 33 | 4.81 | 37 | 2.6 | 44 (≈ 105 µM) | 4.6 | – | – | – | –
CCOc1cc(CN2CCC(Nc3nc4cc(S(=O)(=O)CC)ccc4o3)CC2)ccc1OC | > 10 | > 10 | > 10 | 0.196 | 6 | 1.63 | 126 | 0.4 | > 530 | 3.8 | 8.1 | 2.13 | – | –
COc1ccc(CCN2CCC(Nc3nc4ccccc4n3Cc3ccc(F)cc3)CC2)cc1 [ASTEMIZOLE] | > 10 | > 10 | > 10 | – | – | – | – | – | – | – | – | – | – | –
CCOc1cc(NC2CCC(NCc3nc4ccccc4s3)CC2)ccc1OC (configuration not stated) | > 10 | > 10 | > 10 | > 1 | – | – | – | – | – | – | – | – | – | –
CCOc1cc(CN2CCC(Nc3nc4ccncc4o3)CC2)ccc1OC | > 10 | > 10 | > 10 | 0.72 | – | – | – | – | – | – | – | – | – | –
CCOc1cc(CN2CCC(Nc3nc4cccnc4s3)CC2)ccc1OC | > 10 | > 10 | > 10 | 0.309 | – | – | – | – | – | – | – | – | – | –
CCOC(=O)c1c(OCC)cc(CN2CCC(Nc3nc4ccccc4o3)CC2)cc1OCC | > 10 | > 10 | > 10 | 0.156 | – | – | – | – | – | – | – | – | – | –
CCOc1cc(CN2CCC(Nc3nc4ccccc4o3)CC2)ccc1OC1CC1 | > 10 | > 10 | > 10 | 0.537 | – | – | – | – | – | – | – | – | – | –
CCOc1cc(NC2CCN(c3nc4ccccc4s3)CC2)ccc1OC | > 10 | > 10 | > 10 | > 1 | – | – | – | – | – | – | – | – | – | –
CCOc1cc(CN2CCC(Nc3nc4ccccc4o3)CC2)ccc1F | > 10 | > 10 | > 10 | – | – | 4.33 | – | – | > 452 | – | 7.79 | 3.63 | 4.3 | 0.826
CCOc1cc(CN2CCC(Nc3nc4ccccc4o3)CC2)ccc1OC(C)C | > 10 | > 10 | > 10 | > 1 | – | – | – | – | – | – | – | – | – | –
CCOc1cc(CN2CCC(Nc3nc4cc(Cl)ccc4o3)CC2)ccc1OC | > 10 | > 10 | > 10 | 0.194 | – | – | – | – | – | – | – | – | – | –
CCOc1cc(CN2CCC(Nc3nc4cc([N+](=O)[O-])ccc4o3)CC2)ccc1OC | > 10 | > 10 | > 10 | 0.252 | – | – | – | – | – | – | – | – | – | –
CCOc1cc(CN2CCC(Nc3nc4ccccc4s3)CC2)ccc1OC | > 10 | > 10 | > 10 | 0.33 | – | – | – | – | – | – | – | – | – | –
CCOc1cc(CN2CCC(Nc3nc4cc(S(=O)(=O)N(C)C)ccc4o3)CC2)ccc1OC | > 10 | > 10 | > 10 | 0.226 | – | – | – | – | – | – | – | – | – | –
CC(C)Oc1cc(CN2CCC(Nc3nc4ccccc4o3)CC2)cc(OC(C)C)c1 | > 10 | > 10 | > 10 | 0.031 | – | – | – | – | – | – | – | – | – | –
CCOc1cc(CN2CCC(Nc3nc4ccccc4o3)CC2)ccc1C | > 10 | > 10 | > 10 | – | – | – | – | – | – | – | – | – | – | –
COc1ccc(CN2CCC(Nc3nc4ccccc4o3)CC2)cc1OC | > 10 | > 10 | > 10 | 0.472 | – | – | – | – | – | – | – | – | – | –
CCOc1cc(CN2CCC(Nc3nc4cc(OC(F)(F)F)ccc4o3)CC2)ccc1OC | > 10 | > 10 | > 10 | 0.354 | – | – | – | – | – | – | – | – | – | –
CCOc1cc(CN2CCC(C(=O)Nc3nc4ccccc4s3)CC2)ccc1OC | > 10 | > 10 | > 10 | > 1 | – | – | – | – | – | – | – | – | – | –
CCOc1cc(N2CCN(C(=O)Nc3nc4ccccc4s3)CC2)ccc1OC | > 10 | > 10 | > 10 | > 1 | – | – | – | – | – | – | – | – | – | –

Structure (SMILES) | Ki [1] [µM] | Ki [2] [µM] | Ki [3] [µM] | Ki [4] [µM] | bioavailability [5] [%] | Papp [6] [×10⁻⁶ cm/s] | clearance [7] [mL/min/kg] | half-life [8] [h] | solubility [9] [µg/mL] | Vd [10] [L/kg] | pKa [11] | logD [12] | Ratio Ki [13] | Ki [14] [µM]
CCOc1cc(CN2CCC(Nc3nc4cc(NS(=O)(=O)c5ccccc5)ccc4o3)CC2)ccc1OC | > 10 | > 10 | > 10 | 0.205 | – | 2.2 | – | – | 145 (≈ 270 µM) | – | 7.72 | 1.93 | 1 | 0.199
CCCOc1cc(CN2CCC(Nc3nc4ccccc4o3)CC2)ccc1OC | > 10 | > 10 | > 10 | – | – | – | – | – | – | – | – | – | – | –
CCOc1cc(CN2CCC(Nc3nc4ccccc4o3)CC2)cc(OCC)c1F | > 10 | > 10 | > 10 | 0.178 | – | – | – | – | – | – | – | – | – | –
CCOc1cc(CN2CCC(Nc3nc4cc(S(=O)(=O)N(C)C)ccc4o3)CC2)cc(OCC)c1-n1cccc1 | > 10 | > 10 | > 10 | 0.052 | – | 1.31 | – | – | 22 (≈ 38.8 µM) | – | – | 2.89 | 96 | 5
COc1ccc(CN2CCC(Nc3nc4ccccc4o3)CC2)cc1OCC(C)C | > 10 | > 10 | > 10 | – | – | – | – | – | – | – | – | – | – | –
CCOc1cc(CN2CCC(Nc3nc4ccccc4o3)CC2)cc(OCC)c1N | > 10 | > 10 | > 10 | 0.033 | – | – | – | – | – | – | – | – | – | –
COc1ccc(CN2CCC(Nc3nc4ccccc4o3)CC2)cc1OCCF | > 10 | > 10 | > 10 | 0.487 | – | – | – | – | – | – | – | – | – | –
CCOc1cc(CN2CCC(Nc3nc4cc(Cl)c(S(N)(=O)=O)cc4o3)CC2)ccc1OC | > 10 | > 10 | > 10 | 0.343 | – | 1.1 | – | – | 338 (≈ 683 µM) | – | 7.92 | 2.67 | 3 | 1.01
CCOc1cc(NCc2cccc(Nc3nc4ccccc4s3)c2)ccc1OC | > 10 | > 10 | > 10 | > 1 | – | – | – | – | – | – | – | – | – | –
CCNc1cc(CN2CCC(Nc3nc4ccccc4o3)CC2)ccc1OC | > 10 | > 10 | > 10 | 0.371 | – | – | – | – | – | – | – | – | – | –
CCOc1cc(CN2CCC(Nc3nc4ccccc4[nH]3)CC2)ccc1OC | > 10 | > 10 | > 10 | > 1 | – | – | – | – | – | – | – | – | – | –
CCOc1cc(CN2CCC(Nc3nc4cc(Cl)c(S(N)(=O)=O)cc4o3)CC2)cc(OCC)c1F | > 10 | > 10 | > 10 | 0.252 | – | 2.45 | – | – | 32 (≈ 60.7 µM) | – | 7.61 | 2.78 | – | –
CCOc1cc(CN2CCC(Nc3nc4cc(S(=O)(=O)CC)ccc4o3)CC2)cc(OC2CCOCC2)c1 | > 10 | > 10 | > 10 | 0.055 | – | 1.75 | – | – | 183 (≈ 337 µM) | – | 7.55 | 3.13 | 698 | 38.4
CCOc1cc(NC2CCC(Nc3nc4ccccc4s3)CC2)ccc1OC (configuration not stated) | > 10 | > 10 | > 10 | > 1 | – | – | – | – | – | – | – | – | – | –
CCOc1cc(CN2CCC(Nc3nc4ccccc4o3)CC2)ccc1C(F)(F)F | > 10 | > 10 | > 10 | 0.524 | – | – | – | – | – | – | – | – | – | –
CCOc1cc(CN2CCC(Nc3nc4ncccc4o3)CC2)ccc1OC | > 10 | > 10 | > 10 | > 1 | – | – | – | – | – | – | – | – | – | –
CCOc1cc(CN2CCC(Nc3nc4ccccc4o3)CC2)c(F)c(OCC)c1 | > 10 | > 10 | > 10 | > 1 | – | – | – | – | – | – | – | – | – | –
CCOc1cc(CN2CCC(Nc3nc4ccccc4o3)CC2)c(F)cc1OCCO | > 10 | > 10 | > 10 | > 1 | – | – | – | – | – | – | – | – | – | –
CCOc1cc(CN2CCC(Nc3nc4ccccc4o3)CC2)ccc1O | > 10 | > 10 | > 10 | – | – | – | – | – | – | – | – | – | – | –
CCOc1cc(CN2CCC(Nc3nc4cc(NS(=O)(=O)c5cn(C)cn5)ccc4o3)CC2)ccc1OC | > 10 | > 10 | > 10 | 0.175 | 2 | 0.49 | 41 | 1.5 | > 720 | 2.2 | 7.91 | 1.48 | – | –
COc1ccc(CN2CCC(Nc3nc4ccccc4o3)CC2)cc1OC1CCCC1 | > 10 | > 10 | > 10 | – | – | – | – | – | – | – | – | – | – | –
CCOc1cc(CN2CCC(Nc3nc4cccnc4o3)CC2)ccc1OC | > 10 | > 10 | > 10 | 0.633 | – | – | – | – | – | – | – | – | – | –
CCOc1cc(CN2CCC(Nc3nc4ccccc4o3)CC2)cnc1OC | > 10 | > 10 | > 10 | > 1 | – | – | – | – | – | – | – | – | – | –
